# Laboratory results published in ChEMBL document CHEMBL1921795, “Discovery, synthesis, and structure-activity relationship development of a series of N-4-(2,5-dioxopyrrolidin-1-yl)phenylpicolinamides (VU0400195, ML182): characterization of a novel positive allosteric modulator of the metabotropic glutamate receptor 4 (mGlu(4)) with oral efficacy in an …” (J Med Chem, 2011).
# Legend:
# [1] = system: Rattus norvegicus; assay: Half life in Sprague-Dawley rat at 1 mg/kg, iv by LC/MS analysis; type: ADME, organism-based; set-up: dose 1 mg/kg, route intravenous; conditions: in vivo
# Method in brief: (§1)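 Male Sprague-Dawley rats (n=2, 250-300 g), carotid and jugular cannulated; 1 mg/kg iv via jugular catheter in 20% DMSO/80% saline. Arterial blood from pre-dose to 24 h, EDTA plasma analysed by LC/MS/MS; noncompartmental analysis of individual profiles.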
# [2] = system: Rattus norvegicus; assay: Volume of distribution at steady state in Sprague-Dawley rat at 1 mg/kg, iv by LC/MS analysis; type: ADME, organism-based; set-up: dose 1 mg/kg, route intravenous; conditions: in vivo; method in brief: as §1
# [3] = system: Rattus norvegicus; assay: AUC (0 to 24 hrs) in Sprague-Dawley rat at 1 mg/kg, iv by LC/MS analysis; type: ADME, organism-based, Plasma; set-up: time < 24 hr, dose 1 mg/kg, route intravenous; conditions: in vivo
# Method in brief: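 Male Sprague-Dawley rats (n=2, 250-300 g) with carotid artery and jugular vein catheters, acclimated about one week, fed ad libitum. Dose given through the jugular catheter in 20% DMSO/80% saline at 1 mL/kg. Carotid blood drawn pre-dose and at 2, 7, 15, 30 min and 1, 2, 4, 7, 24 h into chilled EDTA tubes. Plasma measured by LC/MS/MS; parameters from noncompartmental analysis of individual profiles.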
# [4] = system: Rattus norvegicus; assay: AUC (0 to 24 hrs) in Sprague-Dawley rat at 10 mg/kg, po by LC/MS analysis; type: ADME, organism-based, Plasma; set-up: time < 24 hr, dose 10 mg/kg, route oral; conditions: in vivo
# [5] = system: Rattus norvegicus; assay: Cmax in Sprague-Dawley rat at 10 mg/kg, po by LC/MS analysis; type: ADME, organism-based; set-up: dose 10 mg/kg, route oral; conditions: in vivo
# [6] = system: Rattus norvegicus; assay: Oral bioavailability in Sprague-Dawley rat at 10 mg/kg by LC/MS analysis; type: ADME, organism-based; conditions: in vivo
# [7] = AUC (0 to 6 hrs) in Sprague-Dawley rat hepatic portal vein plasma at 10 mg/kg, po; type: ADME, organism-based; set-up: time < 6 hr, dose 10 mg/kg, route oral
# [8] = system: Brain; assay: AUC (0 to 6 hrs) in Sprague-Dawley rat brain at 10 mg/kg, po; type: ADME, organism-based; set-up: time < 6 hr, dose 10 mg/kg, route oral; conditions: in vivo
# [9] = Ratio of AUC in brain to plasma in Sprague-Dawley rat
# [10] = biological target: Cytochrome P450 2D6 (Homo sapiens, UniProt P10635); assay: Inhibition of CYP2D6 in human liver microsomes using […] as substrate; type: ADME, Microsome
# Cytochrome P450 2D6, sequence (P10635 whole entry): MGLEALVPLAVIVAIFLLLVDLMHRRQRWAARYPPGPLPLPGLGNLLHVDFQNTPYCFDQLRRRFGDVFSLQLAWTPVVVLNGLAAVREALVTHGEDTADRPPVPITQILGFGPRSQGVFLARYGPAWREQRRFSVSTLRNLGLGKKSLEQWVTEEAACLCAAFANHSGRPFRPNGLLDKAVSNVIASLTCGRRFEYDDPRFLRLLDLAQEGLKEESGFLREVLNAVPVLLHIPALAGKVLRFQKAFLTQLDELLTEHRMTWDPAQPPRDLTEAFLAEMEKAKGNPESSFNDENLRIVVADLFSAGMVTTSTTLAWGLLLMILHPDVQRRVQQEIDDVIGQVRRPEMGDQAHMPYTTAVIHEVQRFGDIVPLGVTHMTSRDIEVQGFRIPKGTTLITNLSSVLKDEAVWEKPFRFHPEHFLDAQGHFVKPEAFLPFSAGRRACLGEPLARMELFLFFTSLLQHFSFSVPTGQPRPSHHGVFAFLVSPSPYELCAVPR
# Method in brief: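 Pooled human liver microsomes (0.1 mg/mL) with probe cocktail (phenacetin 10 µM, diclofenac 5 µM, dextromethorphan 5 µM, midazolam 2 µM) in 0.1 M phosphate pH 7.4; compound 100 nM–30 µM in duplicate, 15 min preincubation at 37 °C, then 1 mM NADPH for 8 min. LC/MS/MS of metabolite formation; IC50 derived.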
# [11] = Intrinsic clearance in human hepatic microsomes; type: ADME, Microsome; conditions: human liver microsomes
# [12] = Intrinsic clearance in rat hepatic microsomes at 1 uM by LC/MS/MS analysis; type: ADME, Microsome; conditions: rat liver microsomes
# [13] = system: Plasma; assay: Fraction unbound in human plasma; type: ADME, cell-free
# [14] = system: Plasma; assay: Fraction unbound in rat plasma by equilibrium dialysis; type: ADME, cell-free
# Method in brief: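 Rat plasma spiked with compound, equilibrium dialysis against 25 mM phosphate buffer pH 7.4 for 4 h at 37 °C with shaking; both chambers matrix-matched, acetonitrile-extracted and quantified by LC/MS/MS; triplicate.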
# [15] = system: Brain; assay: Fraction unbound in rat brain homogenate by equilibrium dialysis; type: ADME, tissue-based
# [16] = biological target: Cytochrome P450 2C19 (Homo sapiens, UniProt P33261); assay: Inhibition of CYP2C19 in human liver microsomes using S-mephenytoin as substrate; type: ADME, Microsome
# Cytochrome P450 2C19, sequence (P33261 whole entry): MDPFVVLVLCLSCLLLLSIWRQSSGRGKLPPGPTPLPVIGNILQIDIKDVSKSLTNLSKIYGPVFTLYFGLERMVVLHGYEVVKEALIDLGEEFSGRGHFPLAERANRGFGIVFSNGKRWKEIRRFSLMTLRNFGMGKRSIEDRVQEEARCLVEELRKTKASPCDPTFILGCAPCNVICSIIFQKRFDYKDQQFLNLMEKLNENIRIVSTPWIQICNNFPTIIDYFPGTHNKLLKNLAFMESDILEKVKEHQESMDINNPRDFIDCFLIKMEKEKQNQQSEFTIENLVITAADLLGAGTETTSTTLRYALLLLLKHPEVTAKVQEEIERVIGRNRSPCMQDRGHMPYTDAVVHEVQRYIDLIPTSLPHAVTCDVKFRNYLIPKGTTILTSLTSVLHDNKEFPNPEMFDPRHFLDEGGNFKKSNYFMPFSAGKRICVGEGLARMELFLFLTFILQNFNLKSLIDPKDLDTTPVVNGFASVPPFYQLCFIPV
# [17] = biological target: Metabotropic glutamate receptor 6 (Homo sapiens, UniProt O15303); assay: Positive allosteric modulator activity at human mGlu6 receptor at 10 uM by thallium flux assay
# Metabotropic glutamate receptor 6, sequence (O15303 whole entry): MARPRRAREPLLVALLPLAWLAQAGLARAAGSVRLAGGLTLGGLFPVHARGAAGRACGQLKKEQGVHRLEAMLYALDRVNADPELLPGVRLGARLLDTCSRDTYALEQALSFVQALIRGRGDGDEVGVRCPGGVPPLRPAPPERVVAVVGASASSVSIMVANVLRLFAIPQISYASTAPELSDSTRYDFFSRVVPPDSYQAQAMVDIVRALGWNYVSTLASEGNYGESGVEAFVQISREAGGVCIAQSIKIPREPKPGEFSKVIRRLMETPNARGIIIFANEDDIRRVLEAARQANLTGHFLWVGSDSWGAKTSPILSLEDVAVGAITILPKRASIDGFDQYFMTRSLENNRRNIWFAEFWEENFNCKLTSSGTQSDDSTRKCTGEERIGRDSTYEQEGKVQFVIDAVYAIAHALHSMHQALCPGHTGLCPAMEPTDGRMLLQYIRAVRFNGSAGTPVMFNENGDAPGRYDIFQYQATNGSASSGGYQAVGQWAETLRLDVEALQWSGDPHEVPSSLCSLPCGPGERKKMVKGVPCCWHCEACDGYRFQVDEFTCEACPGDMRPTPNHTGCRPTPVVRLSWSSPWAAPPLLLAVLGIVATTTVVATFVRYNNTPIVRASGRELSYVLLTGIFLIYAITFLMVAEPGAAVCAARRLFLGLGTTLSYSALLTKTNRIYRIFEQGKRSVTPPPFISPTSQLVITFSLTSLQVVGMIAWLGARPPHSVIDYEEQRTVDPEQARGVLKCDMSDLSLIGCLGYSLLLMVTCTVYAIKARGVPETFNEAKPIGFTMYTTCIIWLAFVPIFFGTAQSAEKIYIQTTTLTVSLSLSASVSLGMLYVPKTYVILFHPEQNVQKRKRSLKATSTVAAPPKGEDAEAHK
# Method in brief: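 Cells expressing human mGlu6 with GIRK channels, thallium flux double-addition protocol. 10 µM compound or vehicle was added, then a full glutamate concentration-response 2.5 min later. A left shift >2-fold was scored as potentiator activity. A right shift >2-fold or max depression ≥75% was scored as antagonist activity. Mean ± SEM of three experiments in singlicate.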
# [18] = biological target: T1, Cytochrome P450 1A2 (Homo sapiens, UniProt P05177); assay: Inhibition of CYP1A2 in human liver microsomes using phenacetin as substrate
# T1 sequence (P05177 whole entry): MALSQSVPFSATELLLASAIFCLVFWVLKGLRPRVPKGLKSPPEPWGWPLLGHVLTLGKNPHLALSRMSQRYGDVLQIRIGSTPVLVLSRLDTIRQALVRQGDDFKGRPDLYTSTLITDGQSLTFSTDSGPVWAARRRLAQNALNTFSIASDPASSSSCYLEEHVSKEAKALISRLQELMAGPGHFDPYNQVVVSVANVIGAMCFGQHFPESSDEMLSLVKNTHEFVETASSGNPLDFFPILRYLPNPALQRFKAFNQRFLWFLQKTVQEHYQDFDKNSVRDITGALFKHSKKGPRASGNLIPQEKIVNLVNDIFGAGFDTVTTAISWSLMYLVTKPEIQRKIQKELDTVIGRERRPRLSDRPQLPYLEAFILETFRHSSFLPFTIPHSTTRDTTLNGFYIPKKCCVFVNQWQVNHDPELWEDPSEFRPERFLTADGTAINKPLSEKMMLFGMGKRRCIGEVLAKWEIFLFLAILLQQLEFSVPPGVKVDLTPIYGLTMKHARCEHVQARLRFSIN
# [19] = biological target: Cytochrome P450 2C9 (Homo sapiens, UniProt P11712); assay: Inhibition of CYP2C9 in human liver microsomes using diclofenac as substrate
# Cytochrome P450 2C9, sequence (P11712 whole entry): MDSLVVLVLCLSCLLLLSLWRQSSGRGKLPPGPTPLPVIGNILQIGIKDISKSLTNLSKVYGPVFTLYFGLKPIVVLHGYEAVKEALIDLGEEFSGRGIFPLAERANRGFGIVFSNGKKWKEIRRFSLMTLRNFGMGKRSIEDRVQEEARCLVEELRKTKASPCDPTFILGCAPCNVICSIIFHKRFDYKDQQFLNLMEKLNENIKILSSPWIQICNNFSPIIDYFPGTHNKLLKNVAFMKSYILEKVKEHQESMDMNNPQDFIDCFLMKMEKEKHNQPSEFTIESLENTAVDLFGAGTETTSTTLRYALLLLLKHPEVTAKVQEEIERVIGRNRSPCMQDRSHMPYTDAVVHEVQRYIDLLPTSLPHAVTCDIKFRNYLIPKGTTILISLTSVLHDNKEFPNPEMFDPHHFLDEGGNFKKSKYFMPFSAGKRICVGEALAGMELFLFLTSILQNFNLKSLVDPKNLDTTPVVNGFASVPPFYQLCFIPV
# [20] = Half life in iv dosed Beagle dog; type: ADME, organism-based, Canis lupus familiaris; conditions: in vivo
# [21] = Half life in rhesus monkey at 1 mg/kg, iv by LC/MS analysis; type: ADME, organism-based, Macaca mulatta; set-up: dose 1 mg/kg, route intravenous; conditions: in vivo
# Method in brief: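 Rhesus monkeys (8-11 kg) tranquilized with ketamine 10 mg/kg im and Telazol 3 mg/kg im. Compound given iv at 1 mg/kg, blood collected, plasma analysed by LC/MS/MS (MRM, positive ESI).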
smiles,measurement,setting,value
Cl.O=C(Nc1ccc(N2C(=O)[C@@H]3[C@H](C2=O)[C@@H]2C=C[C@H]3C2)c(Cl)c1)c1ccccn1,t1/2,[1],0.673 h
same,Vdss,[2],18 L/kg
same,AUC,[3],454 ng·h/mL
same,AUC,[4],4354 ng·h/mL
same,Cmax,[5],238 ng/mL
same,F,[6],97%
same,AUC(0-t) at 6 h,[7],8.48 nM·h
same,AUC,[8],800 nM·h
same,Kp,[9],0.93
O=C(Nc1ccc(N2C(=O)[C@@H]3[C@H](C2=O)[C@@H]2C=C[C@H]3C2)c(Cl)c1)c1ccccn1 (mixture of isomers),IC50,[10],> 30 µM
same,CLint scaled,[11],19.7 mL/min/kg
same,CLint scaled at 1 µM,[12],53 mL/min/kg
same,Fu,[13],4.1%
same,Fu,[14],3.2%
same,Fu,[15],7.6%
same,IC50,[16],> 30 µM
same,EC50,[17],> 10 µM
same,IC50,[18],> 30 µM
same,IC50,[19],> 30 µM
Cl.O=C(Nc1ccc(N2C(=O)CC(c3ccccc3)C2=O)c(Cl)c1)c1ccccn1 (configuration not stated),t1/2,[1],5.48 h
same,Vdss,[2],0.58 L/kg
same,AUC,[3],3225 ng·h/mL
same,AUC,[4],2685 ng·h/mL
same,Cmax,[5],553 ng/mL
same,F,[6],8.3%
same,half-life,[20],> 3 h
same,half-life,[21],> 3 h
